NPY-Y2 PAM-ag: potentiators or agonists of human neuropeptide Y receptor Y2; P49146; cells expressing NPY-Y2, potentiator/agonist read-out; activation, % at 3.6 µM; actives 0.45% (n = 220,000); in the data active = activation above about 27%;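 note: cells stimulated with NPY near EC25 plus isoproterenol at EC100; 0% = vehicle plus submaximal agonist and 100% = vehicle plus saturating agonist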
Target sequence (P49146 whole entry, looked up): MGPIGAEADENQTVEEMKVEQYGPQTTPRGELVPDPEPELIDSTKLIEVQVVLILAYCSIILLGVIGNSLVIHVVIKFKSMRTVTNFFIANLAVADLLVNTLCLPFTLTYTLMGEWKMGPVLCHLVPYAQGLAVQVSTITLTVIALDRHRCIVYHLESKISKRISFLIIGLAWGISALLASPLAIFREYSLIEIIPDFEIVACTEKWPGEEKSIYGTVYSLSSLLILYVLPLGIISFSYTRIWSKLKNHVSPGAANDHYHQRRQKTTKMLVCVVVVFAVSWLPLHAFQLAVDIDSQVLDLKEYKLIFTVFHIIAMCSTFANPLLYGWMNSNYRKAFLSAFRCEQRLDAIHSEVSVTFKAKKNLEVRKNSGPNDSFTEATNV
Mdm2 ligase inh: blocks human Mdm2 ubiquitin ligase activity; actives 0.11% (n = 210,000); signal enhancement, % at 5 µM; cell-based MDM2 ubiquitination luciferase reporter, 2 h; 0 = plate control, 100 = twice control, blank-subtracted;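 active = signal enhancement of 30% or more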;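 note: luminescence tracks abundance of the self-degrading MDM2-luciferase fusion protein; higher signal means inhibition of MDM2 E3 ligase activity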
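Material: Stable MDM2–luciferase fusion reporter cells | Amount: 2000 cells seeded into each well | Dosing: One concentration, 5 µM, with 0.2% DMSO | Incubation: 4 h cell settling then 2 h compound exposure, 37 °C | Measured by: Luciferase luminescence | Read-out basis: % enhancement relative to plate controls after blank subtraction | Benchmarks: Control and blank well means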
Measles CPE: protection of cells from measles virus; AID 841; actives 1.5% (n = 140,000); protection (pct of control), % at 4 µM; Measles virus-infected cells, CPE protection, absorbance; in the data active = protection mostly above about 24%, no sharp cut-off; inactive = mostly below about 26%
NPY-Y1 antag: blocks the human neuropeptide Y Y1 receptor; P25929; AID 1040; HEK293-CNG Y1 cells, membrane potential fluorescence; NPY at EC95, then isoproterenol; actives 1% (n = 200,000); inhibition, % at 3.6 µM;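 active = inhibition above the campaign mean inhibition of all tested compounds plus 3 SD, cut at about 20% in these data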;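 note: 0% = DMSO wells given NPY plus isoproterenol and 100% = isoproterenol alone without NPY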
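Test system: HEK293 cells co-expressing NPY Y1 receptor and cyclic-nucleotide gated channel; Also added: NPY (25 nM), isoproterenol (1 µM), Ro 20-1724 (25 µM); Compound dosing: one concentration, 3.6 µM, in 0.4% DMSO; Timing: dye 3 h, compound 60 min room temperature, stimulation 45 min; Technique: Membrane-potential fluorescent dye readout.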
NPY-Y2 antag: blocks the human neuropeptide Y Y2 receptor; P49146; NPY-Y2 expressing cells, antagonist mode; inhibition, % at 2.7 µM; actives 0.99% (n = 140,000); AID 793;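 note: 0% = vehicle with agonist challenge and 100% = reference antagonist with challenge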
NPY-Y1 PAM-ag: potentiates or activates human NPY-Y1 receptor. actives 0.37% (n = 220,000). activation, % at 3.6 µM. NPY-Y1 expressing cells, potentiator/agonist activation. AID 1304; in the data active = activation above about 33%, passing the limit was not always enough;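 note: cells stimulated with NPY at EC10 then isoproterenol at EC100; 0% = low agonist plus stimulus and 100% = saturating agonist plus stimulus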
NPY1 antag conf: confirmation of human neuropeptide Y receptor Y1 antagonists; shares compounds with NPY-Y1 antag; HEK293-CNG NPY-Y1, membrane potential fluorescence, cAMP; NPY challenge against isoproterenol-raised cAMP; inhibition, % at 3.6 µM; actives 21% (n = 1,200); AID 1254; in the data active = inhibition above about 20%;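 note: 0% = vehicle with agonist plus stimulus and 100% = stimulus alone without agonist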
NPY2 antag ctr: antagonizes human NPY-Y2, counter-screen to NPY-Y1 antagonists. actives 28% (n = 1,200). HEK293 NPY-Y2 CNG membrane potential fluorescence, antagonism; cells given NPY, then isoproterenol. shares compounds with NPY-Y1 antag. inhibition, % at 3.6 µM;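 note: 0% = DMSO with agonist challenge and 100% = reference antagonist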
Starred values were filed as active, the others as inactive; nt = no result given. Only some compounds are listed: those with a hit (about 2.8% of all), similar ones and a draw of the others. Cut-off read from the data, not from the text of the source, unless noted: active = inhibition above about 17%; inactive = the rest.

SMILES | NPY-Y2 PAM-ag | Mdm2 ligase inh | Measles CPE | NPY-Y1 antag | NPY-Y2 antag | NPY-Y1 PAM-ag | NPY1 antag conf | NPY2 antag ctr
Cc1ccc(C(O)(c2ccccc2)c2ccccc2C(C)N(C)C)c(C)c1 (stereo unspecified) | -36 | -17 | 11 | 25* | 16 | 4 | 21* | 32*
COc1ccc(NC(=S)N2CCC(C(O)(c3ccccc3)c3ccccc3)CC2)cc1 | -26 | -6 | 15 | 2 | 1 | -7 | nt | nt
OC1CCCN(Cc2ccc3ccc4cccc5ccc2c3c45)C1 (stereo unspecified) | -18 | -3 | 2 | 25* | 11 | -35 | 10 | 17*
CCOC(=O)CSc1nc(-c2ccccc2)nc2ccc(F)cc12 | -16 | -16 | 12 | 23* | 13 | -13 | 10 | 10
CCCCOc1ccccc1C1CC(=O)NC2=C1C(=O)CCC2 (stereo unspecified) | -8 | -21 | 9 | 44* | 3 | -13 | 10 | 21*
COc1ccc(-n2c(-c3ccc(Cl)cc3)c[n+]3c2CCc2ccccc2-3)cc1 | -6 | -20 | nt | 23* | nt | -8 | 24* | 11
CC1Cc2ccccc2N1C(=O)c1cc2sccc2n1Cc1ccc(F)cc1 (stereo unspecified) | -12 | 8 | 5 | 20* | 11 | -39 | 8 | 15
COCCN(CC(=O)NC1CCCCC1)C(=O)CSc1nc2ccccc2o1 | -11 | 9 | 14 | 4 | 1 | -4 | nt | nt
Cc1ccc(-c2cc(C(=O)Nc3cc(C)on3)c3ccccc3n2)c(C)c1 | -41 | -17 | 10 | 35* | 9 | -115 | 29* | 51*
COc1ccc(-c2onc(C)c2-c2cnn(-c3ccccc3)c2)c(O)c1C | -44 | -12 | nt | 31* | nt | -34 | 6 | 13
Cc1cc(=O)c(C(=O)O)cn1Nc1ccc(Cl)cc1 | 13 | 6 | 27 | -4 | 3 | -1 | nt | nt
Cc1cc(C)c(OCC(=O)Nc2nnc(-c3ccco3)o2)c(C)c1 | -10 | -12 | nt | 31* | nt | -17 | 10 | 11
OCCN1CCN(CC(O)COc2ccc(C34CC5CC(CC(C5)C3)C4)cc2)CC1 (stereo unspecified) | -42 | -22 | nt | 12 | nt | -50 | nt | nt
CCN1/C(=C2\OC(=S)N(C)C2=O)C=Cc2ccccc21 | -6 | -13 | nt | -4 | nt | 5 | nt | nt
O=C(c1c(Cl)nc2sccn12)N1CCN(c2cccc(Cl)c2)CC1 | -12 | -3 | 3 | 3 | 6 | 16 | nt | nt
O=C(NCc1nc(-c2ccccc2)no1)c1ccc2c(c1)OCO2 | -3 | 6 | 13 | 22* | 6 | -34 | 13 | 10
COC(=O)c1ccc(NC(=O)CN2C(=O)C3C4C=CC(C4)C3C2=O)cc1 (stereo unspecified) | -3 | -26 | 11 | 23* | 4 | 16 | 3 | 3
CC(C)CC(c1nnnn1C1CCCC1)N1CCN(c2ccccc2F)CC1 (stereo unspecified) | -2 | -38 | 42* | 27* | 14 | -10 | 24* | 12
O=C(c1ccccn1)N(Cc1cccs1)C1(C(=O)NC2CCCCC2)CCCCC1 | -11 | 2 | nt | 44* | nt | 8 | 15 | 7
Clc1ccc(-c2csc(Nc3ccccc3)[n+]2Cc2ccco2)c(Cl)c1 | -10 | -5 | nt | 32* | nt | -6 | 23* | 12
COCCOC(=O)c1[nH]c2c(c1C)C(=O)CC(c1cccs1)C2 (stereo unspecified) | 1 | -2 | nt | 1 | nt | -2 | nt | nt
Cc1ccccc1N1CCN(c2ncnc3c2cnn3Cc2ccc(Cl)cc2)CC1 | -8 | -3 | 15 | 29* | 7 | -37 | 10 | 17*
Nc1nc(-c2ccc(Br)cc2)cs1 | 9 | -15 | 2 | 2 | 1 | -1 | nt | nt
C=CCn1c(C)cc(C(=O)CSc2nnc(Cc3ccccc3)o2)c1C | -32 | -27 | 6 | 21* | 7 | -56 | 10 | 8
CCCOc1ccc2oc(=O)c3c(c2c1)CCCN3C(=O)CN1CCN(C(=O)c2ccco2)CC1 | 0 | -13 | 4 | -2 | 0 | -5 | nt | nt
SMILES | NPY-Y2 PAM-ag | Mdm2 ligase inh | Measles CPE | NPY-Y1 antag | NPY-Y2 antag | NPY-Y1 PAM-ag | NPY1 antag conf | NPY2 antag ctr
O=c1cc(CN2CCC3(CC2)OCCO3)c2c(ccc3ccccc32)o1 | -13 | -29 | 10 | 4 | 7 | -10 | nt | nt
CC(C)(C)OC(=O)NC(CCCCNC=O)C(=O)O (stereo unspecified) | -19 | 6 | 5 | 5 | 6 | 11 | nt | nt
Cc1cc(NC(=O)CN2C(=O)NC3(CCC(C)CC3)C2=O)no1 (stereo unspecified) | -6 | 0 | 9 | 2 | 3 | -9 | nt | nt
CCOC(=O)CC(NC(=O)C(CC)c1ccccc1)c1ccccc1Cl (stereo unspecified) | -3 | -4 | 15 | 25* | 13 | -4 | 17 | 6
CCOc1ccc(CN2CCC(C(=O)N3CCN(c4ccccc4F)CC3)CC2)cc1OC | -1 | -5 | 19 | 5 | 4 | 6 | nt | nt
CCc1ccc(S(=O)(=O)c2n[nH]n3c2nc(=O)c2ccccc23)cc1 | -12 | -13 | 4 | 24* | 12 | -11 | 8 | 7
Cc1ccc(C(C(=O)Nc2ccc3c(c2)OCO3)N(C)C(=O)Cc2c[nH]c3ccccc23)cc1 (stereo unspecified) | 4 | -15 | 8 | 35* | 1 | 12 | -1 | -5
CN1CCN(C2=C(NS(=O)(=O)c3cccs3)C(=O)c3ccccc3C2=O)CC1 | -27 | -8 | nt | nt | nt | -2 | nt | nt
O=C(Cc1cccc2ccccc12)N1CCCc2ccccc21 | -13 | -12 | 8 | -3 | 0 | -1 | nt | nt
Clc1ccccc1CSc1cc2c(nn1)-c1ccccc1CC2 | -10 | -7 | 23 | 23* | 12 | -11 | 4 | 8
CC(Oc1ccc(C#N)cc1)C(=O)c1ccc(F)c(F)c1 (stereo unspecified) | -4 | -6 | nt | -2 | nt | -11 | nt | nt
COc1cccc(OCC(=O)Nc2ccccc2-c2ccccc2)c1 | -11 | -7 | nt | 24* | nt | -23 | 15 | 12
COc1ccccc1NS(=O)(=O)c1cc(NC(=S)Nc2cc(C)cc(C)c2)ccc1Cl | -2 | nt | 21 | 0 | 0 | -19 | nt | nt
CCN1C(=O)[C@@H]2C(C(=O)c3cnccn3)=NN[C@@H]2C1=O | -6 | -15 | nt | nt | nt | -11 | nt | nt
O=C(Cn1ccc(C(F)(F)F)n1)N=Nc1c(O)[nH]c2ccccc12 | -46 | 1 | nt | 38* | nt | -2 | 36* | 40*
Cc1nn(-c2ccccc2)nc1C(=O)Oc1cc(C(F)(F)F)nn1-c1ccccc1 | -12 | -22 | nt | nt | nt | -20 | nt | nt

Screening data: PubChem BioAssay, several laboratories
